NOD2-RIPK2 inh = NOD2-RIPK2 binding disruptors in cells, primary screen, fluorescence, CHO cells, BLA complementation; hit rate 0.38% among 360,000; inhibition, % at 4.98 µM; Receptor-interacting serine/threonine-protein kinase 2 (Homo sapiens), O43353; CCF4 ratio; in the data active = inhibition above about 21%;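 note: 0% = vehicle only and 100% = reference blocker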
Target sequence (O43353 whole entry, looked up): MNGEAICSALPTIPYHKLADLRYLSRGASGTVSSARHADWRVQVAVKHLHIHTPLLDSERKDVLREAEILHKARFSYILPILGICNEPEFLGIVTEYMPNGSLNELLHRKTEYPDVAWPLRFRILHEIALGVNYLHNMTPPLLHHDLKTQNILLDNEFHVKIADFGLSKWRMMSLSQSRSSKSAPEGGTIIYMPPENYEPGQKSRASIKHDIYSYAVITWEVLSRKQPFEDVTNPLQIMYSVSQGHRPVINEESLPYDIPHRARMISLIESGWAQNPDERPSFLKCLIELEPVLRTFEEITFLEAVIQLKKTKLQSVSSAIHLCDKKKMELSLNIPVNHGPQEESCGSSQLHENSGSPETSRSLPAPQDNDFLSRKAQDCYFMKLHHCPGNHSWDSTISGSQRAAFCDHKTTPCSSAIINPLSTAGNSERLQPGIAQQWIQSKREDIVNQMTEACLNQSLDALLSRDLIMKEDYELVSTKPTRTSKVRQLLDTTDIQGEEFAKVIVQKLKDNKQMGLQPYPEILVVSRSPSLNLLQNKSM
TLR4 MyD88 comp = inhibitors of TLR4-MyD88 association in cells, primary screen, cell-based, HeLa CL3-4, BLA complementation, FRET ratio. Toll-like receptor 4 (Homo sapiens) + Myeloid differentiation primary response protein …. HeLa CL3-4 TLR4/MyD88 BLA complementation. inhibition, % at 8.4 µM. hit rate 0.18% among 200,000. AID 861, 2007; in the data active = inhibition above about 25%;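 note: 0% = vehicle and 100% = reference inhibitor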
TLR9-MyD88 inh = inhibitors of TLR9-MyD88 association in cells, primary screen, cell-based, CHO, BLA complementation, fluorescence. Toll-like receptor 9 (Homo sapiens) + Myeloid differentiation primary response protein …. CCF4 FRET ratio. inhibition, % at 4.98 µM. hit rate 0.21% among 340,000. AID 504734, 2011;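 active = inhibition above the mean over all tested compounds plus 3 SD, cut at about 21% in these data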;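 note: 0% = DMSO only wells and 100% = clavulanate BLA inhibitor control wells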
MC4R ag barr = MC4R agonists recruiting beta-arrestin, primary screen, cell-based, luminescence, agonist arm of biased-ligand search; Melanocortin receptor 4 (Homo sapiens), P32245; U2OS MC4R beta-arrestin complementation; percent of melanotan II response, DMSO zero; activation, % at 8.9 µM; hit rate 0.98% among 360,000; AID 540308, 2011;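 active = activation above a per-plate cutoff, the mean activation of sample wells on that plate plus 3 SD, cut at about 8% in these data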
MC4R antagonist = MC4R antagonists of cAMP signaling, primary screen, cell-based, TR-FRET, antagonist arm of biased-ligand search | MC4R-expressing cells, MTII-stimulated cAMP, LANCE TR-FRET | inhibition, % at 6.5 µM | hit rate 0.48% among 360,000 | AID 540295, 2011;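 active = inhibition above its plate's cutoff, the mean of tested wells on that plate plus 3 SD, cut at about 29% in these data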;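 note: 0% = Melanotan II alone and 100% = Melanotan II plus saturating MCL0020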
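Material – human MC4R-expressing U2OS cells · Repeats – no replicates · Detection – TR-FRET with Eu-cAMP and labeled anti-cAMP, 671 nm · Times – compound 30 min, challenge 1 h, detection 1 h · Compound – single nominal compound dose of 6.5 µM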
MIN6 prolif = inducers of MIN6 beta-cell proliferation, primary screen, ATP luminescence, uHTS; MIN6 cells proliferation, ATPlite luminescence, 48 h; cells starved in 0.2% serum; 100% = growth in 10% serum; proliferation, % at 10 µM; hit rate 0.29% among 330,000; AID 2380, 2010;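 active = compounds whose signal lies at least 3.5 SD above the mean of all wells on their plate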;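 note: 0% = DMSO-treated cells in low-serum medium and 100% = 10% serum control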
MC4R barr ag = MC4R beta-arrestin agonists, retest, confirmation, cell-based, luminescence, U2OS; activation, % at 8.9 µM; shares compounds with MC4R ag barr; U2OS MC4R beta-arrestin recruitment; scaled DMSO 0%, Melanotan II 100%; hit rate 31% among 2,400;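 active = mean activation across replicates above the hit cutoff set in the earlier primary screen, cut at about 8% in these data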
MOR-DOR barr ag = agonists of MOR-DOR heterodimerization, counter-screen for MC4R biased agonist project, cell-based, luminescence. shares compounds with MC4R ag barr. U2OS PathHunter beta-arrestin, beta-gal luminescence; percent of deltorphin B response, DMSO zero. activation, % at 9.2 µM. hit rate 5.8% among 2,400. AID 602194, 2012;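 active = mean activation across replicates exceeds the hit threshold derived in the earlier primary screen, cut at about 18% in these data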;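 note: 100% = deltorphin B at 0.9 µM final and 0% = DMSO alone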
Starred values were filed as active, the others as inactive; · = no result shown. Shown are actives, neighbours in structure and some others; about 2.1% of the full set was active somewhere.

SMILES	NOD2-RIPK2 inh	TLR4 MyD88 comp	TLR9-MyD88 inh	MC4R ag barr	MC4R antagonist	MIN6 prolif	MC4R barr ag	MOR-DOR barr ag
Cc1ccc(C(=O)N(Nc2nc3ccccc3s2)C(=O)c2ccc(C)cc2)cc1	-6	3	4	25*	8	5	14*	6
CNS(=O)(=O)c1cc(N(C)S(=O)(=O)c2ccc(C)cc2)c(C)cc1C	-4	-3	-11	-3	3	-2	·	·
CCOC(=O)Cn1c(N2CCCCCC2)nc2c1c(=O)[nH]c(=O)n2C	-9	-11	10	0	-6	3	·	·
CN(C)c1ccc(CC(=O)N2CCCC(c3cc(C(=O)Nc4ccc(F)c(Cl)c4)no3)C2)cc1 (configuration not stated)	-9	·	·	-3	4	·	·	·
COc1ccc(Br)cc1C(=O)N/N=C/c1ccc([N+](=O)[O-])cc1	0	-12	-11	2	-3	1	·	·
COc1ccc(S(N)(=O)=O)cc1C(=O)NNC(=O)C1COc2ccccc2O1 (configuration not stated)	-14	·	-9	1	-3	1	·	·
NC(=O)c1ccc(NC(=O)CSC(=O)c2ccccc2)cc1	6	·	-11	-4	16	1	·	·
CCN1/C(=C/c2ccc3cc(C)cc(C)c3[n+]2CC)Sc2cc(C)ccc21	-4	-2	-5	45*	-14	·	87*	14
CCCCNS(=O)(=O)c1ccc(NC(=O)C2c3ccccc3Oc3ccccc32)cc1	10	-7	4	13*	3	-2	13*	6
CCn1c2ccccc2c2cc(/C=N/NC(=O)c3cc(O)cc(O)c3)ccc21	1	-13	-5	0	12	-2	·	·
NS(=O)(=O)c1ccc(NC(=S)N2CCN(c3ccc(Cl)c(Cl)c3)CC2)cc1	-5	3	3	12*	-3	-3	-3	3
O=C(NC(=S)Nc1nc(-c2ccccc2)cs1)c1cccs1	3	-4	2	11*	12	-2	0	1
CCCOc1ccc(F)cc1-c1cc(C(=O)Nc2cc(OC)ccc2OC)[nH]n1	-5	·	·	16*	5	·	1	11
COc1ccc(-c2csc(NC(=S)NC(=O)c3ccco3)n2)cc1	-10	1	-6	4	-4	-6	·	·
NC(c1ccccc1)c1csc(NC(=O)Nc2ccccc2Oc2ccccc2)n1 (configuration not stated)	7	·	·	23*	-4	·	35*	13
O=C(CSCc1ccccc1Br)NNC(=S)NCc1ccco1	9	·	-3	-5	-2	3	·	·
C=CCOc1ccc(/C=C/C(=O)OCC(=O)NCC2CCCCC2)cc1	-9	·	-3	12*	0	-1	1	3
CC(=O)CSc1nc2ccc(Nc3nc(N4CCOCC4)nc(N4CCOCC4)n3)cc2s1	1	1	-9	-1	2	0	·	·
COC(=O)COc1ccc2oc(=O)cc(-c3cc4ccccc4o3)c2c1	9	·	5	16*	-11	2	5	3
CN(C)S(=O)(=O)c1ccc2[nH]cc(/C=C/c3nc4ccccc4c(=O)n3-c3ccccc3)c2c1	-8	-7	-3	13*	1	-2	9.2*	5
C[C@@H]1[C@@H](Sc2ccccc2)CC(=O)O[C@@H]1c1ccc(-c2ccccc2)cc1	1	·	7	-1	11	-9	·	·
CCN1C(=O)/C(=C2/Sc3ccc(OC)cc3N2C)SC1=Nc1cccc(O)c1	-5	-1	-12	14*	14	-4	17*	12
CCOC(=O)[C@]12CCCC=C1N(Cc1ccc(Cl)cc1Cl)C(=O)[C@H](CC(=O)NCC13CC4CC(CC(C4)C1)C3)C2	-5	·	·	·	·	·	·	·
COc1ccc(C(=O)Nc2nnc(Cc3ccccc3)s2)c(OC)c1	-2	·	11	15*	-10	4	-1	7
CC1CC(=O)C(C(C2=C(O)CC(C)CC2=O)c2ccccc2)=C(O)C1 (configuration not stated)	2	·	-1	0	1	·	·	·
SMILES	NOD2-RIPK2 inh	TLR4 MyD88 comp	TLR9-MyD88 inh	MC4R ag barr	MC4R antagonist	MIN6 prolif	MC4R barr ag	MOR-DOR barr ag
CCC(C)Sc1ccc(-c2nc3cc(C)ccn3c2NC2CCCCC2)cc1 (configuration not stated)	5	·	1	-3	15	-6	·	·
Cc1cc(Cl)cc2sc(NC(=O)c3ccco3)nc12	3	·	-3	11*	8	1	0	3
Cc1ccc(S(=O)(=O)N(C)CC(=O)Nc2cc(C)ccn2)cc1	4	·	-6	-2	1	-2	·	·
O=C(CCN1C(=O)c2ccc([N+](=O)[O-])cc2C1=O)Nc1ccccc1C(=O)O	-7	·	-5	1	4	-3	·	·
Cc1cc(-n2c(C)cc(C(=O)CSc3nnnn3-c3ccc(Cl)cc3)c2C)no1	1	-5	-10	20*	7	-3	2	4
NC(c1csc(NC(=O)Nc2cccc(Cl)c2)n1)C1CCCCC1 (configuration not stated)	-3	·	·	13*	-3	·	20*	18
OC(CNCCc1ccc(C(F)(F)F)cc1)COc1cccc2ccccc12 (configuration not stated)	1	3	5	15*	12	-6	20*	10
COc1cc(OC)cc(C(=O)NCC(=O)OCC(=O)NCc2ccco2)c1	-3	·	-7	-1	8	1	·	·
O=C(COc1ccc([N+](=O)[O-])cc1)NCC(c1cccs1)N1CCOCC1 (configuration not stated)	-3	·	-2	0	-1	-6	·	·

Screening results as filed in PubChem.
